Key:
Human gammaherpesvirus 4 = test: Effective concentration to inhibit 50% of epstein Barr virus replication in a cell culture model; format: functional, organism-based
MT2 = test: Cytotoxicity against MT-2 cell lines of human; format: functional; conditions: read-out: ID50 (the source's name)
[1] = Effective concentration to inhibit 50% of human immunodeficiency virus replication in a cell culture model; format: functional
Hepatitis C virus = test: Effective concentration to inhibit 50% of hepatitis C virus replication in a cell culture model; format: functional, organism-based, Hepacivirus hominis
How it was run: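 HCV replicon Huh-Luc/neo cells grown to confluence, then treated with varying drug concentrations in DMEM with 10% dFBS for 3 days. Medium was removed and cells lysed in passive lysis buffer, shaken 15 min at room temperature. Lysate was mixed with luciferase substrate and luminescence read immediately as the measure of replicon activity.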

CCRF-CEM = test: Cytotoxicity against CEM cell lines of human; format: functional; conditions: read-out: ID50 (the source's name)
Human alphaherpesvirus 2 = test: Effective concentration to inhibit 50% of herpes simplex virus type 2 replication in a cell culture model; format: functional, organism-based
Hepatitis B virus = test: Effective concentration to inhibit 50% of hepatitis B virus replication in a cell culture model; format: functional, organism-based
Human alphaherpesvirus 1 = test: Effective concentration to inhibit 50% of herpes simplex virus type 1 replication in a cell culture model; format: functional, organism-based

Compound | EC50 (Human gammaherpesvirus 4) | IC50 (MT2) | EC50 [1] | EC50 (Hepatitis C virus) | IC50 (CCRF-CEM) | EC50 (Human alphaherpesvirus 2) | EC50 (Hepatitis B virus) | EC50 (Human alphaherpesvirus 1)
O=C(OCc1ccccc1)c1cc2ccc3c(c2c(-c2ccc4c(c2)OCO4)c1COCc1ccccc1)OCO3 | > 20 µM | 100 µM | > 100 µM | 10 µM | 50 µM | > 50 µM | > 10 µM | > 50 µM
O=C1c2cc3ccc4c(c3c(-c3ccc5c(c3)OCO5)c2CN1CCCO)OCO4 | > 20 µM | 8 µM | > 8 µM | > 10 µM | 6 µM | 7 µM | > 0.9 µM | 5 µM
CCOC(=O)c1c(C(=O)OCC)c(-c2ccc3c(c2)OCO3)c2c3c(ccc2c1OC)OCO3 | > 20 µM | 24 µM | > 24 µM | > 10 µM | > 100 µM | > 50 µM | > 20 µM | > 50 µM
CC(=O)NN1C(=O)c2cc3ccc4c(c3c(-c3ccc5c(c3)OCO5)c2C1=O)OCO4 | > 20 µM | > 100 µM | > 100 µM | > 10 µM | 93 µM | > 40 µM | 1 µM | > 40 µM
COc1ccc(-c2c3c(cc4ccc5c(c24)OCO5)C(=O)NC3)cc1OC | > 20 µM | 16 µM | > 16 µM | 3 µM | 5 µM | 0.5 µM | > 10 µM | 0.6 µM
O=C(O)c1cc2ccc3c(c2c(-c2ccc4c(c2)OCO4)c1C(=O)O)OCO3 | > 20 µM | > 100 µM | > 100 µM | > 10 µM | > 100 µM | > 50 µM | > 10 µM | > 50 µM
CN(C)C(=O)c1cc2ccc3c(c2c(-c2ccc4c(c2)OCO4)c1C(=O)O)OCO3 | > 20 µM | 70 µM | > 70 µM | > 10 µM | 76 µM | > 50 µM | > 10 µM | > 50 µM
CN1Cc2cc3ccc4c(c3c(-c3ccc5c(c3)OCO5)c2C1=O)OCO4 | > 20 µM | 26 µM | > 26 µM | 3 µM | 27 µM | 14 µM | 0.08 µM | 14 µM
COC(=O)c1cc2ccc3c(c2c(-c2ccc4c(c2)OCO4)c1C(=O)OC)OCO3 | > 20 µM | 28 µM | > 28 µM | 10 µM | 50 µM | > 50 µM | > 20 µM | > 50 µM
CC(=O)NN1Cc2cc3ccc4c(c3c(-c3ccc5c(c3)OCO5)c2C1=O)OCO4 | > 20 µM | 25 µM | > 25 µM | > 10 µM | 32 µM | 40 µM | 0.03 µM | 17 µM
O=C1NC(=O)c2c1cc1ccc3c(c1c2-c1ccc2c(c1)OCO2)OCO3 | – | – | – | – | – | – | > 10 µM | –
O=C1c2cc3ccc4c(c3c(-c3ccc5c(c3)OCO5)c2C(=O)N1O)OCO4 | > 5 µM | 16 µM | > 16 µM | > 10 µM | 17 µM | > 30 µM | > 10 µM | > 30 µM
O=C(O)c1cc2ccc3c(c2c(-c2ccc4c(c2)OCO4)c1COCc1ccccc1)OCO3 | > 20 µM | 48 µM | > 48 µM | > 10 µM | > 50 µM | > 25 µM | > 10 µM | > 25 µM
COc1ccc(-c2c(C(=O)O)c(C(N)=O)cc3ccc4c(c23)OCO4)cc1OC | > 20 µM | 10 µM | > 10 µM | 3 µM | 3 µM | > 3 µM | 0.8 µM | 0.8 µM
